Bioassay records from PubChem BioAssay.
This excerpt belongs to a sample that is enriched for hits.
INS-1E rescue: INS-1E beta cell protection from cytokine death | 20,000 compounds, 0.1% hits | AID 488910 | INS-1E cytokine-induced death, ATP luminescence, 48 h; normalised: neutral wells 0, positive control 100 | protection from cytokine-induced ATP loss, % at 10 µM;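 active = mean replicate protection from cytokine-induced ATP loss at least 50% and at least 75% of replicates each reaching 50%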
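Material: INS-1E rat cells; Quantity: 8000 cells/well; Buffer or medium: phenol-red-free RPMI with 5% fetal bovine serum; Probe or stimulus: cytokine cocktail of IFN-γ, TNF-α and IL-1β; Compound dosing: single test concentration per compound, delivered by pin transfer; Incubation: 48 h co-treatment, 10 min post-lysis read; Signal: CellTiter-Glo luminescence.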
A1 apoptosis 2: A1 inhibition read as caspase activation; MEF A1-2A-BIM cells, caspase-Glo luminescence, 3 h; percent of clofoctol response, DMSO zero; caspase activation, % (concentration not given with the values); 24,000 tested, under 10 active; AID 2465; in the data active = caspase activation above about 5.9%
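Material: mouse embryonic fibroblasts co-expressing A1 and BIM (A1-2A-BIM), primed for A1 dependence / Quantity: 2500 cells/well / Buffer or medium: RPMI-1640 growth medium with 10% FBS / Doses: 50 nL compound per well, pinned / Schedule: 3 h compound exposure at 37 °C / Signal: Caspase-Glo luminescence (DEVD substrate) / Measure: Caspase-3/7 activation, seen as rise in luminescence signal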
T cruzi HTS: blocks T. cruzi growth inside host cells; 22,000 compounds, 4.9% hits; AID 651903; activity score (inhibition), % at 5.01 µM; intracellular Trypanosoma cruzi in host cells, plate reader; in the data active = activity score above about 55%;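 note: parasites and compound incubated about four days before reading; 0% = median of neutral control wells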
* marks the source's active call; other numbers are inactive results; x = no result given.

SMILES | INS-1E rescue | A1 apoptosis 2 | T cruzi HTS
C[C@H](CO)N1C[C@H](C)[C@H](CN(C)S(=O)(=O)c2ccc(F)cc2)Oc2c(NS(=O)(=O)c3ccc(F)cc3)cccc2C1=O | -5.0 | 0.6 | 61.3*
COc1ccc(S(=O)(=O)N(C)C[C@H]2Oc3ccc(NS(=O)(=O)c4ccc(F)cc4)cc3CC(=O)N([C@@H](C)CO)C[C@H]2C)cc1 | 1.1 | -0.1 | 14.0
COc1ccc(CN(C)C[C@H]2Oc3ccc(NC(=O)Nc4cccc5ccccc45)cc3CC(=O)N([C@@H](C)CO)C[C@@H]2C)cc1 | x | -0.7 | x
Cc1ccc(S(=O)(=O)N(C)C[C@@H]2Oc3ccc(NC(=O)Nc4ccc(C(F)(F)F)cc4)cc3CC(=O)N([C@@H](C)CO)C[C@H]2C)cc1 | x | -0.5 | x
C[C@H](CO)N1C[C@H](C)[C@H](CN(C)C(=O)Nc2ccc(C(F)(F)F)cc2)OCCCC[C@H](C)Oc2ccc(NS(=O)(=O)c3ccc(F)cc3)cc2C1=O | x | -1.6 | x
Cc1cc(C(=O)Nc2cccc3c2O[C@H](CN(C)Cc2ccc(C(F)(F)F)cc2)[C@@H](C)CN([C@H](C)CO)C3=O)n(C)n1 | -18.4 | 0.6 | 69.0*
Cc1ccc(S(=O)(=O)N(C)C[C@@H]2Oc3ccc(NS(=O)(=O)c4c(C)noc4C)cc3C(=O)N([C@H](C)CO)C[C@@H]2C)cc1 | -4.5 | x | 39.2
C[C@H](CO)N1C[C@H](C)[C@@H](CN(C)Cc2ccc(Cl)c(Cl)c2)Oc2c(NC(=O)c3nc4ccccc4s3)cccc2C1=O | -28.2 | -0.4 | 69.4*
Cc1noc(C)c1NC(=O)N(C)C[C@H]1Oc2ccc(NS(=O)(=O)c3ccc(F)cc3)cc2C(=O)N([C@@H](C)CO)C[C@@H]1C | 3.3 | 2.6 | -13.3
Cc1noc(C)c1S(=O)(=O)Nc1ccc2c(c1)CC(=O)N([C@H](C)CO)C[C@@H](C)[C@@H](CN(C)Cc1ccc(Oc3ccccc3)cc1)O2 | 12.6 | -0.2 | 66.6*
C[C@H](CO)N1C[C@H](C)[C@H](CN(C)S(=O)(=O)c2ccc(F)cc2)Oc2c(NC(=O)c3nc4ccccc4s3)cccc2C1=O | -36.7 | x | 61.1*
C[C@H](CO)N1C[C@H](C)[C@@H](CN(C)C(=O)Nc2ccc(C(F)(F)F)cc2)Oc2ccc(NC(=O)Nc3ccc4c(c3)OCO4)cc2CC1=O | x | 0.9 | x
C[C@@H]1CN([C@H](C)CO)C(=O)c2cccc(NC(=O)c3cnccn3)c2O[C@@H]1CN(C)C | 5.7 | 1.0 | -15.3
C[C@@H]1CN([C@@H](C)CO)C(=O)c2cc(NC(=O)Nc3ccc(C(F)(F)F)cc3)ccc2O[C@H]1CN(C)S(=O)(=O)c1ccccc1 | -27.5 | 0.9 | 67.7*
C[C@H]1CN([C@@H](C)CO)C(=O)c2cc(NC(=O)Nc3ccc4c(c3)OCO4)ccc2O[C@H]1CN(C)S(=O)(=O)c1ccccc1 | -41.7 | 0.4 | -17.2
C[C@H](CO)N1C[C@H](C)[C@H](CN(C)Cc2ccc(C(=O)Nc3ccccc3N)cc2)Oc2ccc(NS(=O)(=O)c3cccs3)cc2CC1=O | 40.3 | 0.3 | 64.1*
C[C@@H]1CN([C@@H](C)CO)C(=O)c2cccc(NC(=O)c3nc4ccccc4s3)c2O[C@H]1CN(C)C(=O)Nc1ccc(F)cc1 | 1.0 | 1.4 | -2.5
C[C@@H]1CCCCO[C@@H](CN(C)C(=O)C2CCCCC2)[C@@H](C)CN([C@H](C)CO)C(=O)c2cc(NC(=O)Nc3ccc(C(F)(F)F)cc3)ccc2O1 | -24.7 | x | 77.2*
Cc1noc(C)c1S(=O)(=O)Nc1ccc2c(c1)C(=O)N([C@@H](C)CO)C[C@H](C)[C@H](CN(C)S(=O)(=O)c1cccs1)O2 | x | 0.0 | -2.1
COc1ccc(S(=O)(=O)Nc2ccc3c(c2)C(=O)N([C@@H](C)CO)C[C@@H](C)[C@H](CN(C)S(=O)(=O)c2ccc(F)cc2)OCCCC[C@@H](C)O3)cc1 | x | 0.7 | x
C[C@H]1CN([C@@H](C)CO)C(=O)c2cccc(NC(=O)Nc3ccccc3)c2O[C@H]1CN(C)S(=O)(=O)c1ccccc1 | -4.6 | -1.3 | -13.0
Cc1ccc(S(=O)(=O)N(C)C[C@H]2Oc3ccc(NS(=O)(=O)c4ccccc4)cc3C(=O)N([C@@H](C)CO)C[C@@H]2C)cc1 | -5.0 | 1.9 | 5.6
C[C@H]1CCCCO[C@H](CN(C)C)[C@@H](C)CN([C@@H](C)CO)C(=O)c2cc(NC(=O)CCC(F)(F)F)ccc2O1 | x | -1.0 | x
Cc1noc(C)c1S(=O)(=O)N(C)C[C@H]1OCCCC[C@H](C)Oc2ccc(NS(=O)(=O)c3ccc(F)cc3)cc2C(=O)N([C@H](C)CO)C[C@@H]1C | x | 0.0 | x
COc1ccc(S(=O)(=O)N(C)C[C@H]2Oc3ccc(NS(=O)(=O)c4ccc(C)cc4)cc3CC(=O)N([C@@H](C)CO)C[C@H]2C)cc1 | 0.0 | x | 53.1
C[C@H]1CN([C@@H](C)CO)C(=O)c2cccc(NC(=O)c3ccncc3)c2O[C@@H]1CN(C)C(=O)Nc1cccc2ccccc12 | 7.8 | 1.1 | 5.1
